Data reported in ChEMBL document CHEMBL4602735, “Discovery of (1H-Pyrazolo[3,4-c]pyridin-5-yl)sulfonamide Analogues as Hepatitis B Virus Capsid Assembly Modulators by Conformation Constraint” (J Med Chem, 2020).
One block for each compound: values may come before it. Activity calls are given as the source filed them. The rule behind the calls is not given here.

Assays:
Hepatitis B virus [1] = test: Antiviral activity against HBV genotype D in hydrodynamic injection-based C57BL/6 mouse model of HBV infection assessed as inhibition of liver HBV DNA level at 100 mg/kg, po dosed twice daily for 7 days by real-time PCR analysis; format: functional, organism-based
Hepatitis B virus [2] = test: Antiviral activity against HBV genotype D in hydrodynamic injection-based C57BL/6 mouse model of HBV infection assessed as inhibition of liver HBV DNA level at 50 mg/kg, po dosed twice daily for 7 days by real-time PCR analysis; format: functional, organism-based
Hepatitis B virus [3] = test: Antiviral activity against HBV genotype D in hydrodynamic injection-based C57BL/6 mouse model of HBV infection assessed as inhibition of serum HBV DNA level at 100 mg/kg, po dosed twice daily for 7 days by real-time PCR analysis; format: functional, organism-based
Hepatitis B virus [4] = test: Antiviral activity against HBV genotype D in hydrodynamic injection-based C57BL/6 mouse model of HBV infection assessed as inhibition of HBV replication at 50 mg/kg, po dosed once daily for 7 days by real-time PCR analysis; format: functional, organism-based
Hepatitis B virus [5] = test: Antiviral activity against HBV genotype D in hydrodynamic injection-based C57BL/6 mouse model of HBV infection assessed as inhibition of serum HBV DNA level at 50 mg/kg, po dosed twice daily for 7 days by real-time PCR analysis; format: functional, organism-based
Hepatitis B virus [6] = test: Antiviral activity against HBV genotype D in hydrodynamic injection-based C57BL/6 mouse model of HBV infection assessed as inhibition of serum HBV DNA level at 200 mg/kg, po dosed twice daily for 7 days by real-time PCR analysis; format: functional, organism-based
Hepatitis B virus [7] = test: Antiviral activity against HBV genotype D in hydrodynamic injection-based C57BL/6 mouse model of HBV infection assessed as inhibition of liver HBV DNA level at 200 mg/kg, po dosed twice daily for 7 days by real-time PCR analysis; format: functional, organism-based
Hepatitis B virus [8] = test: Antiviral activity against HBV infected in human HepAD38 cells assessed as reduction in viral DNA levels incubated for 6 days by PCR analysis; format: functional, organism-based; settings: HePAD38, 144 h
Hepatitis B virus [9] = test: Induction of capsid assembly of recombinant HBV core protein 149 (1 to 149 residues) at 10 uM incubated overnight by electron microscopy
Procedure, shortened: (§1)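 Core protein N-terminal domain Cp149 (aa 1-149, 5 μM) incubated with compound (10 μM) or DMSO overnight at 37 °C in 150 mM NaCl, 50 mM HEPES, pH 7.4. Assembly is read by EM and by size-exclusion chromatography. In SEC, capsids elute early (about 1.08 mL) and dimers late (about 1.97 mL). Peak AUCs and the capsid/dimer AUC ratio are calculated.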

Hepatitis B virus [10] = test: Induction of capsid assembly of recombinant HBV core protein 149 (1 to 149 residues) assessed as Cp dimer peak AUC at 10 uM incubated overnight by UV detector based analysis (reference value: 1.63); procedure, shortened: as §1
Hepatitis B virus [11] = test: Induction of capsid assembly of recombinant HBV core protein 149 (1 to 149 residues) at 10 uM incubated overnight by SEC analysis; procedure, shortened: as §1
[12] = Cytotoxicity in human HepAD38 cells assessed as induction of cell killing; format: cell-based
Hepatitis B virus [13] = test: Induction of capsid assembly of recombinant HBV core protein 149 (1 to 149 residues) assessed as capsid peak AUC/Cp dimer peak AUC at 10 uM incubated overnight by UV detector based analysis (reference value: 0.59); procedure, shortened: as §1
Hepatitis B virus [14] = test: Induction of capsid assembly of recombinant HBV core protein 149 (1 to 149 residues) assessed as capsid peak AUC at 10 uM incubated overnight by UV detector based analysis (reference value: 0.96); procedure, shortened: as §1
Hepatitis B virus [15] = test: Antiviral activity against HBV infected in […] cells; format: functional, organism-based
Hepatitis B virus [16] = test: Antiviral activity against HBV infected in human HepG2.2.15 cells; format: functional, organism-based; settings: HepG2 2.2.15
Hepatitis B virus [17] = test: Antiviral activity against HBV genotype D in hydrodynamic injection-based C57BL/6 mouse model of HBV infection assessed as inhibition of HBV replication at 100 mg/kg, po dosed once daily for 7 days by real-time PCR analysis; format: functional, organism-based
Hepatitis B virus [18] = test: Antiviral activity against multidrug-resistant HBV infected in human HepG2.1403F cells assessed as reduction in viral replication incubated for 6 days by PCR analysis; format: functional, organism-based; settings: 144 h
Procedure, shortened: (§2)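 Wild-type HBV replication measured in HepAD38 and HepG2.2.15 cells, lamivudine/entecavir-resistant HBV in HepG2.A64 cells (rtL180M+rtT184L+rtM204V) and multidrug-resistant HBV in HepG2.1403F cells (rtL180M+rtM204V+rtS202G+rtN236T). Read-out is reduction of HBV DNA. EC50 is reported as mean ± SD.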

[19] = Selectivity index, ratio of CC50 for cytotoxicity in human HepAD38 cells assessed as induction of cell killing to EC50 for antiviral activity against HBV infected in human HepAD38 cells assessed as reduction in viral DNA levels incubated for 6 days by PCR analysis; format: toxicity, cell-based; settings: read-out: Ratio CC50/EC50
Hepatitis B virus [20] = test: Antiviral activity against HBV infected in human HepG2.A64 cells containing reverse transcriptase L180M/T184L/M204V mutant assessed as reduction in viral replication incubated for 6 days by PCR analysis; format: functional, organism-based; settings: HepG2.A64, 144 h; procedure, shortened: as §2
Hepatitis B virus [21] = test: Antiviral activity against HBV infected in human HepG2.2.15 cells assessed as reduction in viral DNA levels incubated for 6 days by PCR analysis; format: functional, organism-based; settings: HepG2 2.2.15, 144 h
[22] = Cytotoxicity in human HepG2 cells assessed as induction of cell killing; format: cell-based
[23] = Cytotoxicity in human HepG2 cells assessed as induction of cell killing
[24] = Stability in pH 6.8 buffer assessed as compound remaining level at 37 degC by HPLC analysis; format: physicochemical
Procedure, shortened: (§3)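 Prodrug incubated in buffer (0.1 M HCl, pH 5.8, 6.8 or 7.4) at 37 °C; percent of compound remaining determined by HPLC; remaining percentage reported after 3 h, stability meaning no hydrolysis after 2 h.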

[25] = Stability in pH 7.4 buffer assessed as compound remaining level at 37 degC by HPLC analysis; format: physicochemical; procedure, shortened: as §3
[26] = Half life in mouse plasma by HPLC analysis; format: ADME, cell-free
Procedure, shortened: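 Prodrug incubated in plasma at 37 °C, with percent remaining determined by HPLC to derive half-life.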

[27] = Stability in pH 5.8 buffer assessed as compound remaining level at 37 degC by HPLC analysis; format: physicochemical; procedure, shortened: as §3
[28] = Intrinsic clearance in human liver microsomes; format: ADME, Microsome; settings: read-out: CLH
[29] = Intrinsic clearance in mouse liver microsomes; format: ADME, Microsome; settings: read-out: CLH
[30] = Stability in pH 7.4 buffer assessed as compound remaining level after 3 hrs at 37 degC by HPLC analysis; format: physicochemical; settings: read-out: Stability; procedure, shortened: as §3
[31] = Solubility in pH 6.8 phosphate buffer at 1 mg at 25 degC by HPLC analysis; format: physicochemical; settings: phosphate buffer, read-out: solubility
Procedure, shortened: (§4)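 Solubility determined in water or 0.067 M phosphate buffer at pH 5.8, 6.8 and 7.4. Values are reported in mg/mL; ND means below the detection limit.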

[32] = Solubility in pH 7.4 phosphate buffer at 1 mg at 25 degC by HPLC analysis; format: physicochemical; procedure, shortened: as §4
[33] = Solubility in water at 1 mg at 25 degC by HPLC analysis; format: physicochemical; procedure, shortened: as §4
[34] = Solubility in pH 5.8 phosphate buffer at 1 mg at 25 degC by HPLC analysis; format: physicochemical; procedure, shortened: as §4

SMILES: Cc1cc(Nc2nn(C3CC3)c3cnc(S(=O)(=O)N4CCC(OC(=O)CN(C)C)CC4)cc23)ccc1F
Activity (Hepatitis B virus [1]): Active
Activity (Hepatitis B virus [2]): Active
Activity (Hepatitis B virus [3]): Active
Activity (Hepatitis B virus [4]): inactive
Activity (Hepatitis B virus [5]): Active
Activity (Hepatitis B virus [6]): Active
Activity (Hepatitis B virus [7]): Active

SMILES: O=S(=O)(c1ccc2c(c1)c(Nc1cc(F)c(F)c(F)c1)nn2C1CC1)N1CCC(O)CC1
EC50 (Hepatitis B virus [8]): 270 nM
Activity (Hepatitis B virus [9]): Active
AUC (Hepatitis B virus [10]): 0.39
Activity (Hepatitis B virus [11]): Active
CC50 [12]: 100000 nM
AUC (Hepatitis B virus [13]): 1.43
AUC (Hepatitis B virus [14]): 0.56

EC50 (Hepatitis B virus [15]): 300 nM
SMILES: CCC(C)NS(=O)(=O)c1ccc(F)c(C(=O)Nc2ccc(F)c(F)c2)c1 (stereo not given)

EC50 (Hepatitis B virus [16]): 53 nM
SMILES: COC(=O)C1=C(C)NC(c2ncc(F)cc2F)=N[C@H]1c1ccc(F)cc1Cl

SMILES: CC[C@@H](C)NS(=O)(=O)c1ccc(F)c(C(=O)Nc2ccc(F)c(F)c2)c1
EC50 (Hepatitis B virus [8]): 310 nM
Activity (Hepatitis B virus [17]): inactive
EC50 (Hepatitis B virus [18]): 74 nM
selectivity ratio at 144 h [19]: 129
EC50 (Hepatitis B virus [20]): 48 nM
EC50 (Hepatitis B virus [21]): 280 nM
CC50 [22]: 39800 nM
CC50 [23]: 39800 nM

Stability [24]: 67.6%
Stability [25]: 74.2%
half-life [26]: 77.5 min
Stability [27]: 88.3%
SMILES: Cc1cc(Nc2nn(C3CC3)c3cnc(S(=O)(=O)N4CCC(OC(=O)CN)CC4)cc23)ccc1F.O=C(O)C(F)(F)F

EC50 (Hepatitis B virus [8]): 57 nM
microsomal CLint [28]: 41 µL/min/mg
microsomal CLint [29]: 26.9 µL/min/mg
SMILES: Cc1cc(Nc2nn(C3CC3)c3ccc(S(=O)(=O)N4CCOCC4)cc23)ccc1F
CC50 [12]: > 100000 nM

Stability [24]: 80.2%
remaining at 3 h [30]: 55.6%
half-life [26]: 31.2 min
Stability [27]: 85.7%
SMILES: Cc1cc(Nc2nn(C3CC3)c3cnc(S(=O)(=O)N4CCC(OC(=O)[C@H](C)N)CC4)cc23)ccc1F.O=C(O)C(F)(F)F

solubility [31]: 40 µg/mL
solubility [32]: 16 µg/mL
solubility [33]: 6900 µg/mL
solubility [34]: 6750 µg/mL
SMILES: Cc1cc(Nc2nn(C3CC3)c3cnc(S(=O)(=O)N4CCC(OC(=O)CN(C)C)CC4)cc23)ccc1F.Cl
